Measured values from ChEMBL document CHEMBL1151949, “Alkaloids from the roots of Stemona aphylla” (2009).
In brackets after ≈: the same amount, converted by molar mass.

How the values were obtained:
Type in all cases: functional
Candida albicans = assay: Antimicrobial activity against Candida albicans ATCC 90028 after 24 hrs by broth dilution technique; details: ATCC 90028, 24 h
In short: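 Broth dilution in trypticase soy broth, series from 500 to 1.95 µg/mL. Incubation at 37 °C for 24 h. MIC taken as lowest concentration with no visible growth. Amphotericin B served as antifungal positive control.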

Plutella xylostella = assay: Insecticidal activity against Plutella xylostella treated as topical application
Escherichia coli = assay: Antimicrobial activity against Escherichia coli ATCC 25922 after 24 hrs by broth dilution technique
In short: (§1)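 Serial dilutions in trypticase soy broth spanning 500 to 1.95 µg/mL, tested by broth dilution; tubes incubated 37 °C for 24 h. MIC taken as lowest concentration tube with no visible organism growth. Gentamycin served as antibacterial positive control.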

Staphylococcus aureus = assay: Antimicrobial activity against Staphylococcus aureus ATCC 25923 after 24 hrs by broth dilution technique; in short: as §1
Pseudomonas aeruginosa = assay: Antimicrobial activity against Pseudomonas aeruginosa ATCC 27853 after 24 hrs by broth dilution technique; in short: as §1

Work on `C[C@@H]1[C@H](O)[C@@H](C)/C=C/C=C/C=C/C=C/C=C/C=C/C=C/[C@H](O[C@@H]2O[C@H](C)[C@@H](O)[C@H](N)[C@@H]2O)C[C@@H]2O[C@](O)(C[C@@H](O)C[C@@H](O)[C@H](O)CC[C@@H](O)C[C@@H](O)CC(=O)O[C@H]1C)C[C@H](O)[C@H]2C(=O)O` [AMPHOTERICIN B] yielded an MFC (Candida albicans) of 0.7 µg/mL (≈ 0.758 µM).
`CNC(=O)ON=C(C)SC` [METHOMYL] showed an LC50 (Plutella xylostella) of 1840 µg/mL (≈ 11300 µM).
`C[C@@H]1C[C@H](C[C@@H](C)[C@H]2CCCCN3CCC[C@@H]23)OC1=O` [STEMAPHYLLINE] was tested, and the LC50 (Plutella xylostella) was 1820 µg/mL (≈ 6530 µM), the MBC (Escherichia coli; ATCC 25922, 24 h) was 125 µg/mL (≈ 447 µM) and the MIC (Escherichia coli; ATCC 25922, 24 h) was 62.5 µg/mL (≈ 224 µM). The MBC (Staphylococcus aureus; ATCC 25923, 24 h) was 250 µg/mL (≈ 895 µM), the MIC (Staphylococcus aureus; ATCC 25923, 24 h) was 125 µg/mL (≈ 447 µM) and the MBC (Pseudomonas aeruginosa; ATCC 27853, 24 h) was 125 µg/mL (≈ 447 µM). The MIC (Pseudomonas aeruginosa; ATCC 27853, 24 h) was 62.5 µg/mL (≈ 224 µM), the MFC (Candida albicans) was 125 µg/mL (≈ 447 µM) and the MIC (Candida albicans) was 125 µg/mL (≈ 447 µM).
Molecule GENTAMICIN has an MBC (Escherichia coli) of 5.62 µg/mL, an MIC (Escherichia coli) of 5.62 µg/mL and an MBC (Staphylococcus aureus) of 22.5 µg/mL. For the same molecule, the MIC (Staphylococcus aureus) was 5.62 µg/mL, the MBC (Pseudomonas aeruginosa) was 1.46 µg/mL and the MIC (Pseudomonas aeruginosa) was 0.35 µg/mL.
